Several values for one entry are separate records, joined by “and”; a condition that tells them apart may be missing. Equal entries are not always repeated.
Columns and labels:
[1] = Cmax in rat (PO dose); format: ADME, organism-based; design: route oral; details: in vivo
Outline: (§1)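 Rats dosed by oral gavage at 200 µmol/kg. Tail-vein blood drawn at about 1 h intervals; plasma analysed by HPLC. Mean of data from two animals.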

[2] = Tmax in dog (PO dose); format: ADME, organism-based, Canis lupus familiaris; details: in vivo
Outline: (§2)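 Dogs (n=2) given 113 or 112 µmol/kg orally. Blood sampled at various times; plasma deproteinized with methanol and quantified by reversed-phase C18 HPLC with UV detection at 260 nm, external calibration. Values are means of two animals.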

[3] = biological target: T1, Polyunsaturated fatty acid 5-lipoxygenase (Rattus norvegicus, UniProt P12527); experiment: In vitro 5-lipoxygenase inhibitory activity against calcium ionophore (A23187) induced LTB4 formation in rat polymorphonuclear leukocytes; format: functional, cell-based
T1 sequence (P12527 whole entry): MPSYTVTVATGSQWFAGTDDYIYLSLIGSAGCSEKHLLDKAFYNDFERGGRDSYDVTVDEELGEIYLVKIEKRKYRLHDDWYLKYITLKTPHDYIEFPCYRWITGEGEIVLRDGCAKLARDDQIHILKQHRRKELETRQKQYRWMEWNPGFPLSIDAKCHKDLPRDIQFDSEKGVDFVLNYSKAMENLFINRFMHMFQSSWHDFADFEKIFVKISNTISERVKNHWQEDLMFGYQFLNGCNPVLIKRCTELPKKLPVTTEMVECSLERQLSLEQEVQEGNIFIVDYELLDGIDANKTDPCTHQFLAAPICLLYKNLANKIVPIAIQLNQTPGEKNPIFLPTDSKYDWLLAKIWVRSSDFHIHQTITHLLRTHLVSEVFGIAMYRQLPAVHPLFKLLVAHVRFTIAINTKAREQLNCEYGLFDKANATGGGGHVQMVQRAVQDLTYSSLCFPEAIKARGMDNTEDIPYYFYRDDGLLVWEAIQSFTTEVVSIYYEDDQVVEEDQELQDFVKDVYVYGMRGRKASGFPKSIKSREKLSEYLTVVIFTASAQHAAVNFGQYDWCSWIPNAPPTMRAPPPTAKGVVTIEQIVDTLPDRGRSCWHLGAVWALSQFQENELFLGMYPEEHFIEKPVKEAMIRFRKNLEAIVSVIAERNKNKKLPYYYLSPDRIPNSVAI

[4] = T1/2 in dog (PO dose); format: ADME, organism-based; details: in vivo; outline: as §2
[5] = Tmax in rat (PO dose); format: ADME, organism-based; details: in vivo; outline: as §1
[6] = Plasma Tmax in rat (PO dose); format: ADME, organism-based; outline: as §1
Cmax in dog (PO dose) = details: in vivo
Rattus norvegicus = experiment: In vivo inhibition of rat anaphylaxis leukotriene formation from peritoneal fluids, 1 hr after an oral dose of 200 uM/Kg; format: functional
Outline: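 Rats given 200 µmol/kg orally 1 h before antibody-antigen challenge inducing peritoneal leukotriene biosynthesis; LTE4 in peritoneal fluid measured. Mean of eight rats; percent inhibition versus control group mean; significance by one-way ANOVA with Tukey's multiple comparison.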

[7] = biological target: T2, Polyunsaturated fatty acid 5-lipoxygenase (Homo sapiens, UniProt P09917); experiment: In vitro 5-lipoxygenase inhibitory activity against calcium ionophore (A23187) induced LTB4 formation in human whole blood; format: functional, tissue-based
T2 sequence (P09917 whole entry): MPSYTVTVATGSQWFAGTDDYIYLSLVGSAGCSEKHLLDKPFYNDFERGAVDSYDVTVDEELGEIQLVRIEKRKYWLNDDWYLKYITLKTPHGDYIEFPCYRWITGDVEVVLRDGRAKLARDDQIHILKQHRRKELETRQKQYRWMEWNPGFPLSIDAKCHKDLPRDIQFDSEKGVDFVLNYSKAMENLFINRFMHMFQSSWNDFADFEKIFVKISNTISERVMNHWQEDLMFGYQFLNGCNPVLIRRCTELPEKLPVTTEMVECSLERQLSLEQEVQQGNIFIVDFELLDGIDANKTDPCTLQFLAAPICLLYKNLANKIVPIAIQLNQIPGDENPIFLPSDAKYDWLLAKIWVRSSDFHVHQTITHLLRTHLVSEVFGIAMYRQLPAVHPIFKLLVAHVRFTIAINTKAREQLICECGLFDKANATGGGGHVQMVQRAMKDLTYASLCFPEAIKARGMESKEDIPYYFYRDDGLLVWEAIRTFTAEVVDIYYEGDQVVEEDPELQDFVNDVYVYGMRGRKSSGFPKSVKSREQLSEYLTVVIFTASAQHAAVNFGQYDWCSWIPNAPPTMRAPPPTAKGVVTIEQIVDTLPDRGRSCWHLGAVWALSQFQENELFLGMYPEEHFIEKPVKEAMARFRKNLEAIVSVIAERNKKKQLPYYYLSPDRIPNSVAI

[8] = biological target: Prostaglandin G/H synthase 1 (Ovis aries) (UniProt P05979); experiment: Compound at 100 uM was tested in vitro for inhibition of Prostaglandin G/H synthase sheep seminal vesicle
[9] = biological target: T2, Polyunsaturated fatty acid 5-lipoxygenase; experiment: In vitro 5-lipoxygenase inhibitory activity against calcium ionophore (A23187) induced LTB4 formation in human whole blood.
Cyclooxygenase [10] = biological target: T3, Cyclooxygenase (Homo sapiens, UniProt P35354+P23219); experiment: In vitro cyclooxygenase inhibitory activity at 100 uM against calcium ionophore (A23187) induced thromboxane formation in human whole blood; format: functional, tissue-based
Outline: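 Human whole blood challenged with calcium ionophore A23187; thromboxane measured by enzyme immunoassay as COX readout. Duplicate assays; percent inhibition at highest tested concentration.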

[11] = biological target: Cyclooxygenase (Rattus norvegicus) (UniProt P35355+Q63921); experiment: In vitro cyclooxygenase inhibitory activity at 100 uM against calcium ionophore (A23187) induced thromboxane formation in rat polymorphonuclear leukocytes; format: functional, cell-based
Outline: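 Rat polymorphonuclear leukocytes stimulated with calcium ionophore A23187; thromboxane determined by enzyme immunoassay. Duplicate assays; percent inhibition reported at highest concentration tested.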

[12] = T1/2 in cynomolgus monkey (PO dose); format: ADME, organism-based, Macaca fascicularis; details: in vivo
Outline: (§3)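 Cynomolgus monkeys (n=2) dosed orally, 113 or 112 µmol/kg, as suspension in 0.2% HPMC. Plasma from serial blood samples deproteinized with 2 volumes methanol, run on C18 reversed-phase HPLC (55% acetonitrile, 10 mM acetohydroxamic acid, 8 mM triethylamine acetate, pH 6.5), UV 260 nm against external calibration curve. Mean of two animals.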

[13] = Tmax in cynomolgus monkey (PO dose); format: ADME, organism-based, Macaca fascicularis; details: in vivo; outline: as §3
[14] = Cmax in cynomolgus monkey (PO dose); format: ADME, organism-based, Macaca fascicularis; design: route oral; details: in vivo; outline: as §3
Cyclooxygenase [15] = biological target: T4, Cyclooxygenase (Rattus norvegicus, UniProt P35355+Q63921); experiment: In vitro cyclooxygenase inhibitory activity against calcium ionophore (A23187) induced thromboxane formation in rat polymorphonuclear leukocytes; format: functional, cell-based
T4 sequence (P35355 whole entry): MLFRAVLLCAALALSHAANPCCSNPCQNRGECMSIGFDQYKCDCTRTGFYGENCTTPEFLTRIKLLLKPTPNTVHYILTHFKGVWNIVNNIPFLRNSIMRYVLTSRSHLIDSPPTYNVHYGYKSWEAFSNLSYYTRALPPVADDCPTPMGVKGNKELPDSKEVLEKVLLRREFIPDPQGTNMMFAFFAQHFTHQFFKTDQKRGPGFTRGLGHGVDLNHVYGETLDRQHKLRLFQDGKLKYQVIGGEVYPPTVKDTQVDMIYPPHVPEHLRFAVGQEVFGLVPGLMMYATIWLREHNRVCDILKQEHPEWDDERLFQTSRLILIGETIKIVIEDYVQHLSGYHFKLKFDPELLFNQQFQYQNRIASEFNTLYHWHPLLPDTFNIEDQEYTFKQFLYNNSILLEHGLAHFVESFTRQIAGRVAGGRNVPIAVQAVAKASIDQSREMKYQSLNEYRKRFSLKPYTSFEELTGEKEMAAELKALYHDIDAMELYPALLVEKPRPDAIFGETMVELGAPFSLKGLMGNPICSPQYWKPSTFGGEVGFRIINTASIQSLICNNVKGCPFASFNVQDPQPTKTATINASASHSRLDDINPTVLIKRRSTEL
T4 sequence (Q63921 whole entry): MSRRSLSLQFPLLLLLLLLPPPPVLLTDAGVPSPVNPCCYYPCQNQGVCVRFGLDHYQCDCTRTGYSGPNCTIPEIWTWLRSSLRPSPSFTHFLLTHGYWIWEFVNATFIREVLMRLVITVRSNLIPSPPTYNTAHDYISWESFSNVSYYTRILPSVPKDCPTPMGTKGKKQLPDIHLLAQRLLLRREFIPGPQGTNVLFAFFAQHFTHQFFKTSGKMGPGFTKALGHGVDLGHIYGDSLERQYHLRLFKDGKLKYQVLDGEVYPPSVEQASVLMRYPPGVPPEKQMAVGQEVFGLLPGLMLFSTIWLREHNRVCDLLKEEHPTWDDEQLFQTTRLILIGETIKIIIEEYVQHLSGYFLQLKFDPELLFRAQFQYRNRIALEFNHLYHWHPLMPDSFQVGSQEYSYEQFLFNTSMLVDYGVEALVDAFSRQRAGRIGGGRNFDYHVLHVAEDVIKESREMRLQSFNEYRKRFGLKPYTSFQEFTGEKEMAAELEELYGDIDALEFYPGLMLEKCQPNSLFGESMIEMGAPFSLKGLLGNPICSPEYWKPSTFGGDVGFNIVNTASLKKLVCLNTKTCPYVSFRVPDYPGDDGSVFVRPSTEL
Outline: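 Rat polymorphonuclear leukocytes, intact cells, stimulated with calcium ionophore A23187. Thromboxane quantified by enzyme immunoassay. Duplicate assays.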

[16] = biological target: Prostaglandin G/H synthase 1 (Ovis aries) (UniProt P05979); experiment: Compound was tested in vitro for inhibition of Prostaglandin G/H synthase sheep seminal vesicle
Cyclooxygenase [17] = biological target: T3, Cyclooxygenase; experiment: In vitro cyclooxygenase inhibitory activity against calcium ionophore (A23187) induced thromboxane formation in human whole blood; format: functional, tissue-based
Outline: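 Human whole blood stimulated with calcium ionophore A23187. Thromboxane measured by enzyme immunoassay. Assays in duplicate.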

Sequence of Prostaglandin G/H synthase 1 (Ovis aries) (P05979 whole entry, looked up): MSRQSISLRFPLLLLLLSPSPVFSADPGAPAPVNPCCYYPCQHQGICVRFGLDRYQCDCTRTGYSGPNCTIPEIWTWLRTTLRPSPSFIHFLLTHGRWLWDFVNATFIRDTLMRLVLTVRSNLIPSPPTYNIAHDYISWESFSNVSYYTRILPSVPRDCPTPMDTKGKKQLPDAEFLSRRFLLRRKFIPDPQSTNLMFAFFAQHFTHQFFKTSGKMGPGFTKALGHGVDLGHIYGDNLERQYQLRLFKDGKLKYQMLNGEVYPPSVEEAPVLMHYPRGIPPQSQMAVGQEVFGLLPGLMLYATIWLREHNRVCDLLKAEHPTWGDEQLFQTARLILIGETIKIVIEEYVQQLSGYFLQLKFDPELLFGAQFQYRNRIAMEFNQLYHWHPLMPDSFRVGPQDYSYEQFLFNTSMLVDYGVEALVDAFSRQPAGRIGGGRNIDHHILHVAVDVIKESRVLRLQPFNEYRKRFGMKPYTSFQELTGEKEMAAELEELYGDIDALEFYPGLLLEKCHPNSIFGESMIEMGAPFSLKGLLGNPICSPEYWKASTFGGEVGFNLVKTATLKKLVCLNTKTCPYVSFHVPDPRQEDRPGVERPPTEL

Row | Cmax [1] [µM] | Tmax [2] [min] | IC50 [3] [µM] | half-life [4] [min] | Tmax [5] [h] | Tmax [6] [h] | Cmax (Cmax in dog (PO dose)) [µM] | IC50 [7] [µM] | inhibition [8] [%] | IC50 [9] | inhibition (Cyclooxygenase [10]) [%] | inhibition [11] [%] | half-life [12] [min] | Tmax [13] [h] | Cmax [14] [µM] | IC50 (Cyclooxygenase [15]) [µM] | IC50 [16] [µM] | IC50 (Cyclooxygenase [17]) [µM] | SMILES | ED50 (Rattus norvegicus) [mg/kg]
1 | 130 | 18 | 4.6 | 48 | 1 | 1 | 132 | 5.8 | 4 | 5.8 µM and 9.2 µM | 0 | 28 | 60 | 2 | 74 |  |  |  | O=C1NCCN(c2ccccc2)N1 | 7
2 |  |  |  |  |  |  |  |  |  |  |  |  |  |  |  | 13 | 94 | 12 | O=C1CCN(c2ccccc2)N1 [PHENIDONE] | 
